We go through 1 molecule from BindingDB's records for doi:10.1016/j.bmcl.2007.03.101 (Eli Lilly, 2007).

The experiment deals with T1, 5-hydroxytryptamine receptor 1A (Homo sapiens, UniProt P08908).
T1 sequence (P08908 whole entry): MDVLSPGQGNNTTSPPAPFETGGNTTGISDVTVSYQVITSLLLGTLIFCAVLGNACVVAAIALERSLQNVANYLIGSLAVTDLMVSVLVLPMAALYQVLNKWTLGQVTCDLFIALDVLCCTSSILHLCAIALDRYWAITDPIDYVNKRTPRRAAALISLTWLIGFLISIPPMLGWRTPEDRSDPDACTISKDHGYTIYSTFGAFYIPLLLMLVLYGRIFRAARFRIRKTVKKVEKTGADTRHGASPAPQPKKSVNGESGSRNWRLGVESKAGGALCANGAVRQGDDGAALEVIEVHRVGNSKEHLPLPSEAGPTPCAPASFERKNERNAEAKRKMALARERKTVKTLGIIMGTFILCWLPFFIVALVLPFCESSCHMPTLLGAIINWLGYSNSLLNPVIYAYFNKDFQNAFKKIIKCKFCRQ
Briefly: Displacement of [3H]8-OH-DPAT from human 5HT1A expressed in LM(tk-) cells. The procedure, abridged:
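Human 5-HT1A was cloned into L-M(tk-) cells, and membrane homogenates were prepared. Binding used [3H]-8-OH-DPAT as radioligand. Ki (nM) is the mean of runs in triplicate.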
A general note: In a radioligand displacement assay an active substance lowers the binding of a labelled ligand.

For `C[C@H]1CN(c2cccc3cc(F)ccc23)CCN1CC[C@H]1OCC2=CC(C(N)=O)=CCC21` (stereo partly drawn) [(1R)-1-(2-((S)-4-(6-fluoronaphthalen-1-yl)-2-methylpiperazin-1-yl)ethyl)-1,3,7,7a-tetrahydroisobenzofuran-5-carboxamide], the Ki – broadly, a measure of affinity in units of concentration, obtained from inhibition or displacement – was 13 nM.
